Compound activity as filed in PubChem BioAssay.
In the library only some 3.5% were active in any assay of this set; here they are far more common.
MrgX1 antagonist – antagonists of human MrgX1 receptor | Q96LB2 | MRGX1-HEK293 calcium flux, Fluo-4, BAM8-22 antagonism; stronger effect = lower value | B-score at 10 µM | hit rate 1.3% among 310,000;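 active = calcium-response B-score plate-corrected more than 3 library SD below zero, starting fluorescence within 5 deviations, no agonist response on first addition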;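 note: peak minus trough fluorescence over baseline after final BAM8-22 challenge near maximal dose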
Target sequence (Q96LB2 whole entry, looked up): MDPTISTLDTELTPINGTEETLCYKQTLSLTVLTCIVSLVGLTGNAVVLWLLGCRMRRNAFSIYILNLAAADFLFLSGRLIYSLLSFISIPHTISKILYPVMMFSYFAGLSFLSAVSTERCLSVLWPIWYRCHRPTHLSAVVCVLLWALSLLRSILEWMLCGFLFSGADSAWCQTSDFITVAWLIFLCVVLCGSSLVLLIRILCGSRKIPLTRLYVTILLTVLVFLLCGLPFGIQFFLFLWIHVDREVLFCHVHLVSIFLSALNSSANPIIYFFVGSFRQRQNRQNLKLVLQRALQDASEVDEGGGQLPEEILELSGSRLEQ
RGS4 act – RGS4 potentiation or activation; HEK293 M3R/inducible RGS4, carbachol calcium flux Fluo4; stronger effect = lower value; B-score at 10 µM; hit rate 0.92% among 310,000;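 active = B-score of the integrated calcium signal more than 4 SD below the library mean, with starting fluorescence not abnormally high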;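 note: negative B-score means reduced calcium response which marks RGS4 activation or potentiation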
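Also added: carbachol at ECmax as muscarinic agonist stimulus; Assay system: HEK293 cells with stable M3R and inducible RGS4; Timing: overnight RGS4 induction, 30 min dye load 37 °C, 20 min compound RT; Measured by: Fluo4-AM (2 µM) calcium-flux fluorescence, kinetic read.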
MrgX1 agonist – activates human MrgX1 receptor signaling; MrgX1-HEK293 cells, Fluo-4 calcium fluorescence, agonist mode; stronger effect = higher value; hit rate 0.44% among 310,000; AID 588627; Q96LB2; B-score at 10 µM;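 active = calcium response B-score plate-corrected fluorescence ratio at least 3 library SD, with starting fluorescence B-score inside 5 SD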
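Material: MrgX1-expressing HEK293 cells / Dosing: compound as first of three additions / Incubation: overnight seeding, then 1 h dark dye loading / Signal: Fluo-4 NW calcium fluorescence / Evaluation: B-scored fluorescence response ratio / Benchmarks: positive and negative control wells on each plate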
RGS4 inh – human RGS4 inhibition | P49798 | HEK293 M3R/RGS4 inducible, Fluo-4 calcium flux; stronger effect = higher value; triggered by carbachol at its EC20 | B-score at 10 µM | hit rate 0.45% among 310,000;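 active = B-score, a plate-corrected calcium signal, over three deviations above library mean, with baseline fluorescence within five deviations of library mean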;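 note: RGS4 expression induced by doxycycline in cells with stable M3 receptor; B-score is computed from the integrated fluorescence ratio over baseline after carbachol; higher B-score means a larger calcium signal and so more RGS4 inhibition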
MrgX1 PAM – allosterically activates human MrgX1 receptor signaling; MrgX1-HEK293, Fluo-4 calcium flux, FDSS; stronger effect = higher value; hit rate 0.63% among 310,000; B-score at 10 µM; AID 588675; Q96LB2;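 active = plate-corrected calcium response at least 3 library SD above typical, normal starting fluorescence, not activating the receptor alone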;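 note: compound read alongside a low EC10 to EC30 dose of BAM8-22 agonist; peak minus trough fluorescence over baseline measured at the second addition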
The depositor's hits bear a star; i = inactive; · = no result given.

SMILES	MrgX1 antagonist	RGS4 act	MrgX1 agonist	RGS4 inh	MrgX1 PAM
CN=c1scc(-c2ccccc2F)n1/N=C/c1ccc[nH]1	i	i	i	i	6.98*
N#C[C@H]1C2OC2c2ccccc2N1C(=O)c1ccccc1 (stereo partly drawn)	-7.94*	i	i	i	i
Cc1nc(-c2nc(-c3c(C(=O)NN)noc3C)cs2)cs1	-5.87*	i	i	i	i
O=C(O)CN1C(=O)/C(=C/C=C/c2ccccc2)SC1=S	i	i	i	i	i
O=C(NCC(=O)N(c1ccccc1)C(C(=O)NC1CCCCC1)c1cccnc1)c1ccco1 (stereo not drawn)	i	i	i	i	i
COc1ccc(NC(=O)/C=C/C(=O)O)c([N+](=O)[O-])c1	i	i	i	i	13.5*
COc1nccc(Nc2ccccc2)c1C#N	i	·	i	·	i
O=C(Nc1ccc(Cl)cc1)NC1CCCC1Cc1ccco1 (stereo not drawn)	i	i	i	i	i
COc1cc(/C=C2/C(=O)NN(c3ccc(Cl)cc3)C2=O)cc(OC)c1O	i	i	44.2*	i	i
Cc1ccc(CNC(=O)C2CCC(=O)N2Cc2ccc(C)cc2)cc1 (stereo not drawn)	i	i	i	i	i
O=C(Nc1scc(-c2ccccc2)c1C(=O)O)c1ccco1	i	i	i	i	i
COc1ccc(-n2nc(C(=O)NCC(=O)NCc3ccc(F)cc3)c3ccccc3c2=O)cc1	i	i	i	i	i
Oc1ccc(CCNc2ncnc3ccc(Cl)cc23)cc1	-5.57*	i	i	i	i
O=C(CN1CCN(S(=O)(=O)c2ccc3ccccc3c2)CC1)Nc1ccc2c(c1)CCC2	i	i	i	i	i
CCOc1cc(/C=C2\SC(=S)N(NS(=O)(=O)c3ccccc3)C2=O)ccc1O	i	i	34.4*	i	i
Cc1ccc(C(NC(=O)c2ccccc2)C(Cl)(Cl)Cl)cc1 (stereo not drawn)	i	i	i	i	i
CC1(C)CC(=O)c2sc(NC(=O)c3ccco3)nc2C1	i	i	i	i	i
CC(=O)NCc1ccc(C(=O)CCl)s1	i	i	i	i	i
CCOCC(=O)Nc1cc(C)on1	i	i	i	i	i
COc1ccc(CCNC(=O)/C(C#N)=C2\N=C(NC(=O)c3ccco3)c3ccccc32)cc1	-4.66*	i	i	i	i
Cc1nc(N/N=C/c2ccccc2)nc(N(C)c2ccccc2)c1[N+](=O)[O-]	-7.61*	i	i	i	i
CN(C(=O)COC(=O)/C=C/c1ccc(Cl)c(Cl)c1)c1c(N)n(Cc2ccccc2)c(=O)[nH]c1=O	i	i	i	i	i
CCOC(=O)COc1ccc(/C=C2/C(=O)NN(c3ccc(F)cc3)C2=O)cc1OC	i	i	46.3*	i	i
COC(=O)[C@@H]1CC[C@H](C)[C@@H](c2ccc(C)cc2)N1C(=O)c1ccc(/C=N/OCC[C@@H]2C=C[C@H](OC(C)=O)[C@@H](COC(C)=O)O2)cc1	i	i	i	i	i
COc1ccc(-n2nc3c(N4CCC(C(=O)N5CCC(C)CC5)CC4)nnc(C)c3c2C)cc1	i	-6.98*	i	i	i
O=C(O)CCCN1C(=O)/C(=C\c2ccco2)SC1=S	·	i	·	i	·
CCN(CC)CCSc1nc(O)c(-c2ccccc2)c(=O)n1-c1ccccc1	i	i	i	i	i
CC(C)(C)c1ccc(OCC(=O)Nc2ccc3c4c(cccc24)C(=O)NC3=O)cc1	·	i	·	i	·
O=C(COc1ccccc1)NC(=S)Nc1ccc2c3c(cccc13)CC2	i	i	i	i	i
